Experimental data published in ChEMBL document CHEMBL4033785, “Increased Potency and Selectivity for Group III Metabotropic Glutamate Receptor Agonists Binding at Dual sites” (J Med Chem, 2018).
Calls of active or inactive are those of the source. The calls are words filed in the database; no cut-off is given here.

Key:
[1] = target: T1, Metabotropic glutamate receptor 4 (Homo sapiens, UniProt Q14833); assay: Agonist activity at mGlu4 (unknown origin) expressed in HEK293 cells coexpressing chimeric Gq/i protein assessed as [3H]inositol phosphate accumulation after 30 mins at 100 uM by scintillation and luminescence counting method; assay type: functional, cell-based
T1 sequence (Q14833 whole entry): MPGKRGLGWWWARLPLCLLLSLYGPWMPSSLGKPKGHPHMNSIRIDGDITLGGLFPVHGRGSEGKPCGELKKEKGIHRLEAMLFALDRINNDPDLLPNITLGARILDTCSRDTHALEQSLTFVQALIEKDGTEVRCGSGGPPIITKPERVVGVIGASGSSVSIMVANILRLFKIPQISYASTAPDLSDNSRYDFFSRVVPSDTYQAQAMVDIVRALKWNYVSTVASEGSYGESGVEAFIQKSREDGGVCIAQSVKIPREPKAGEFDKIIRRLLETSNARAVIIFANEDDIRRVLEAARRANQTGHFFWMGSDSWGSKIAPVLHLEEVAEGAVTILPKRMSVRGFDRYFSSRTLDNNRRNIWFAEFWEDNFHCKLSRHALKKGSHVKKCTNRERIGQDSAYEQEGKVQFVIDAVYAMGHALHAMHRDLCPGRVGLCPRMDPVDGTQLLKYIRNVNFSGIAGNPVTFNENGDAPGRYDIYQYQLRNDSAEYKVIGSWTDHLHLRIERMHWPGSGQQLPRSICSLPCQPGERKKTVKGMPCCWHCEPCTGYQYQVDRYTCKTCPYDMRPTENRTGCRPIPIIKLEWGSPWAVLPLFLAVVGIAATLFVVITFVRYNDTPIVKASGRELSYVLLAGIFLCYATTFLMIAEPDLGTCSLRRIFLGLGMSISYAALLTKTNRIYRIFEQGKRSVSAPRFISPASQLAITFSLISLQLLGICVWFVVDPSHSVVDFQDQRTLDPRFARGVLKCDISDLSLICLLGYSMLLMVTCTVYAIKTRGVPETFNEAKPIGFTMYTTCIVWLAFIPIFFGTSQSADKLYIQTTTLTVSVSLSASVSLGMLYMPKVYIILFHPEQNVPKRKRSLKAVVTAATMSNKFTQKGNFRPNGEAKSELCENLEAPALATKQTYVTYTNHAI
How it was run: (§1)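 Receptor transiently co-expressed in HEK293 cells (electroporation) with chimeric G-protein and glutamate transporter EAAT3. Cells labelled overnight with 3H-myoinositol, stimulated with agonist 30 min, lysed 1 h in cold 0.1 M formic acid. 3H-IP isolated on Dowex ion exchange and counted. IP expressed relative to IP plus membrane radioactivity. Points in triplicate; EC50 from Hill-equation fit.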

[2] = target: T2, Metabotropic glutamate receptor 6 (Homo sapiens, UniProt O15303); assay: Agonist activity at mGlu6 (unknown origin) expressed in HEK293 cells coexpressing chimeric Gq/i protein assessed as [3H]inositol phosphate accumulation after 30 mins by scintillation and luminescence counting method; assay type: functional, cell-based; how it was run: as §1
T2 sequence (O15303 whole entry): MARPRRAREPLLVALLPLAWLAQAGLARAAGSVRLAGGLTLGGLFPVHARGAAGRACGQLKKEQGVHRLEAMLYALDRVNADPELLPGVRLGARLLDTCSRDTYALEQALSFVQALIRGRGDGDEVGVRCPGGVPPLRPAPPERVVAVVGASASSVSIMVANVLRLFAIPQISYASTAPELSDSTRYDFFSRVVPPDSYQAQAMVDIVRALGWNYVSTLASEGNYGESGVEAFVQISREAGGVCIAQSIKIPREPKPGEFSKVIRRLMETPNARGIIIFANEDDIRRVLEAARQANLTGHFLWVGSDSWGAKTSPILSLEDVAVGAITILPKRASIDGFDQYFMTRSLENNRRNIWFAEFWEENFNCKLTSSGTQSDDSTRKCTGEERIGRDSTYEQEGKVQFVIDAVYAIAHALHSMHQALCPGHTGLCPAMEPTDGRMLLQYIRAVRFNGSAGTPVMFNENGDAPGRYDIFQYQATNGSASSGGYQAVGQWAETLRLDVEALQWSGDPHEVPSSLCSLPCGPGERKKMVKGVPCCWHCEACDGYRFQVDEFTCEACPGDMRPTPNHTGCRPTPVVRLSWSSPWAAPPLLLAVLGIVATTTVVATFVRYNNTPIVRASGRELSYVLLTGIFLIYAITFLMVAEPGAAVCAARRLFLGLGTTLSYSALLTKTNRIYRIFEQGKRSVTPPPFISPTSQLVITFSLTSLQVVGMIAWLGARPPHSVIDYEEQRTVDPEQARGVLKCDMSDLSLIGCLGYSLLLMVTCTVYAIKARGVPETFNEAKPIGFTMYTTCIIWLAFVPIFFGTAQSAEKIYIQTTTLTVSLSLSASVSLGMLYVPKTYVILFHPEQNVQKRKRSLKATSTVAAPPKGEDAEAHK

[3] = target: T3, Metabotropic glutamate receptor 7 (Homo sapiens, UniProt Q14831); assay: Agonist activity at mGlu7 (unknown origin) expressed in HEK293 cells coexpressing chimeric Gq/i protein assessed as [3H]inositol phosphate accumulation after 30 mins by scintillation and luminescence counting method; assay type: functional, cell-based; how it was run: as §1
T3 sequence (Q14831 whole entry): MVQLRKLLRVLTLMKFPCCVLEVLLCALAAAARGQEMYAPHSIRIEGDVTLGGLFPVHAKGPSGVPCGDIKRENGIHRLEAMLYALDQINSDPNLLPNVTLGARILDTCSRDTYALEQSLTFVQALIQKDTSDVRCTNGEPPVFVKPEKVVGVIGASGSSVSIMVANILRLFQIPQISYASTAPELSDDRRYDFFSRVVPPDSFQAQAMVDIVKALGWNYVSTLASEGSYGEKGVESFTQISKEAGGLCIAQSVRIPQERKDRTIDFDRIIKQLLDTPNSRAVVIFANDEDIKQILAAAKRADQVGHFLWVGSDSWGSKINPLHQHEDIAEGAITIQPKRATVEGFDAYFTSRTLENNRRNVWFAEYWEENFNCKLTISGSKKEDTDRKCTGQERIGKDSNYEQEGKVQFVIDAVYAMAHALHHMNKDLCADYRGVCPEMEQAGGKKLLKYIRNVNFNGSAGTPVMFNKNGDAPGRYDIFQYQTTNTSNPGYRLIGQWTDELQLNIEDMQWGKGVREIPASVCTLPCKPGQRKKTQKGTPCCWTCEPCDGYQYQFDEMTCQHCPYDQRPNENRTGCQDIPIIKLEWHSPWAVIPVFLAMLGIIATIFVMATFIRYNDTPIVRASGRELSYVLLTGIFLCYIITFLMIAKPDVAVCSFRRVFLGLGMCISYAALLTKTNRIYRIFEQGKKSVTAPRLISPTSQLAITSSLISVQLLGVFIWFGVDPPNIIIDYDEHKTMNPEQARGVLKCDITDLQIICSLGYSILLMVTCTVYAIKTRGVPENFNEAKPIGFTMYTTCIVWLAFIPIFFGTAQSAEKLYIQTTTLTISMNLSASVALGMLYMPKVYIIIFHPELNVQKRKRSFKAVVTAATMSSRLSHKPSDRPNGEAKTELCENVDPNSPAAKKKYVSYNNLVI

[4] = target: T2, Metabotropic glutamate receptor 6; assay: Agonist activity at mGlu6 (unknown origin) expressed in HEK293 cells coexpressing chimeric Gq/i protein assessed as increase in intracellular calcium accumulation by Fluo-4 AM dye based fluorescence assay; assay type: functional, cell-based
[5] = target: T3, Metabotropic glutamate receptor 7; assay: Agonist activity at mGlu7 (unknown origin) expressed in HEK293 cells coexpressing chimeric Gq/i protein assessed as increase in intracellular calcium accumulation by Fluo-4 AM dye based fluorescence assay; assay type: functional, cell-based
Homo sapiens [6] = organism: Homo sapiens; assay: Selectivity ratio of EC50 for mGlu8 (unknown origin) expressed in HEK293 cells coexpressing chimeric Gq/i protein assessed as [3H]inositol phosphate accumulation to EC50 for mGlu4 (unknown origin) expressed in HEK293 cells coexpressing chimeric Gq/i protein assessed as [3H]inositol phosphate accumulation; assay type: cell-based
How it was run: (§2)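 Ratio of mGlu8 EC50 to mGlu4 EC50, both from the same functional assay. Both receptors were co-expressed in HEK293 cells with chimeric G-protein and EAAT3 and read by 3H-IP accumulation or by Fluo-4 Ca2+ release.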

Homo sapiens [7] = organism: Homo sapiens; assay: Selectivity ratio of EC50 for mGlu8 (unknown origin) expressed in HEK293 cells coexpressing chimeric Gq/i protein assessed as increase in intracellular calcium accumulation to EC50 for mGlu4 (unknown origin) expressed in HEK293 cells coexpressing chimeric Gq/i protein assessed as increase in intracellular calcium accumulation; assay type: cell-based; how it was run: as §2
[8] = target: T4, Metabotropic glutamate receptor 8 (Homo sapiens, UniProt O00222); assay: Agonist activity at mGlu8 (unknown origin) expressed in HEK293 cells coexpressing chimeric Gq/i protein assessed as [3H]inositol phosphate accumulation after 30 mins by scintillation and luminescence counting method; assay type: functional, cell-based; how it was run: as §1
T4 sequence (O00222 whole entry): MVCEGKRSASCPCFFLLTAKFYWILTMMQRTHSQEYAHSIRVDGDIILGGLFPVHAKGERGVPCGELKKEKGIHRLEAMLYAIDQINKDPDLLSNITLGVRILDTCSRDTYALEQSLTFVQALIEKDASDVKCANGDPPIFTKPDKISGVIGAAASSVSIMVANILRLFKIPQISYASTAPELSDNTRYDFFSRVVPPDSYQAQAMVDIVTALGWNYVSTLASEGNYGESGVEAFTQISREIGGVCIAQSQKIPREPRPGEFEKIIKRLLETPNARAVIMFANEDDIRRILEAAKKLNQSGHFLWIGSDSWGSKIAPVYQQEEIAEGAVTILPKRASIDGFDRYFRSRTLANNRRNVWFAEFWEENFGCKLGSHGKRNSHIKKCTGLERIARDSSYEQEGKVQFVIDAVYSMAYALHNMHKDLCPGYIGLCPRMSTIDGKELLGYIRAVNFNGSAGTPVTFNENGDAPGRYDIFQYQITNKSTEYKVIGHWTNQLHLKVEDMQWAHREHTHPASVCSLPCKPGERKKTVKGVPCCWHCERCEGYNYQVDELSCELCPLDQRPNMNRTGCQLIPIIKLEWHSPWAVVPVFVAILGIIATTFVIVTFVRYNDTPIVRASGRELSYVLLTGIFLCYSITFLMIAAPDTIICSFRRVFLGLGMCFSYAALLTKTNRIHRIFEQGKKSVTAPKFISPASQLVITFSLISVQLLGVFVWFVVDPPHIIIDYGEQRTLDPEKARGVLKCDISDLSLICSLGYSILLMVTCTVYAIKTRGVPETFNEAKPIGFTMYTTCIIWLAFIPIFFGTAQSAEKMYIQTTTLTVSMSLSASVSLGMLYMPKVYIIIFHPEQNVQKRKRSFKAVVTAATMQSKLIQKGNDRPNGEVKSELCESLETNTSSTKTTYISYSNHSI

[9] = target: T1, Metabotropic glutamate receptor 4; assay: Agonist activity at mGlu4 (unknown origin) expressed in HEK293 cells coexpressing chimeric Gq/i protein assessed as increase in intracellular calcium accumulation by Fluo-4 AM dye based fluorescence assay; assay type: functional, cell-based
[10] = target: T4, Metabotropic glutamate receptor 8; assay: Agonist activity at mGlu8 (unknown origin) expressed in HEK293 cells coexpressing chimeric Gq/i protein assessed as increase in intracellular calcium accumulation by Fluo-4 AM dye based fluorescence assay; assay type: functional, cell-based
Homo sapiens [11] = organism: Homo sapiens; assay: Selectivity ratio of EC50 for mGlu8 (unknown origin) expressed in HEK293 cells coexpressing chimeric Gq/i protein assessed as [3H]inositol phosphate accumulation to EC50 for mGlu4 (unknown origin) expressed in HEK293 cells coexpressing chimeric Gq/i protein assessed as increase in intracellular calcium accumulation; assay type: cell-based
[12] = target: T3, Metabotropic glutamate receptor 7; assay: Agonist activity at mGlu7 (unknown origin) expressed in HEK293 cells coexpressing chimeric Gq/i protein assessed as increase in intracellular calcium accumulation at 300 uM by Fluo-4 AM dye based fluorescence assay; assay type: functional, cell-based
[13] = target: T1, Metabotropic glutamate receptor 4; assay: Agonist activity at mGlu4 (unknown origin) expressed in HEK293 cells coexpressing chimeric Gq/i protein assessed as increase in intracellular calcium accumulation at 300 uM by Fluo-4 AM dye based fluorescence assay; assay type: functional, cell-based
[14] = target: T4, Metabotropic glutamate receptor 8; assay: Agonist activity at mGlu8 (unknown origin) expressed in HEK293 cells coexpressing chimeric Gq/i protein assessed as increase in intracellular calcium accumulation at 300 uM by Fluo-4 AM dye based fluorescence assay; assay type: functional, cell-based

SMILES | EC50 [4] [µM] | EC50 [5] [µM] | Ratio EC50 (Homo sapiens [6]) | Ratio EC50 (Homo sapiens [7]) | EC50 [8] [µM] | EC50 [9] [µM] | EC50 [10] [µM] | also measured
N[C@@H](CCP(=O)(O)C(O)c1ccccc1C(=O)O)C(=O)O (stereo not given in full) |  |  |  |  |  |  |  | Activity [1]: inactive
N[C@@H](CCP(=O)(O)O)C(=O)O | 1 | 249 | 2.5 | 2.2 |  |  |  | EC50 [2]: 2.4 µM; EC50 [3]: 337 µM
N[C@@]1(C(=O)O)C[C@H](C(=O)O)[C@H](C(=O)O)C1 |  |  | 3 |  | 5.1 |  |  | EC50 [2]: 11 µM; EC50 [3]: 280 µM
N[C@@H](CCP(=O)(O)C(O)c1cccc(C(=O)O)c1)C(=O)O (stereo not given in full) |  |  | 5.8 |  | 125 |  |  | EC50 [2]: > 100 µM
N[C@@H](CCP(=O)(O)C(O)c1ccc([N+](=O)[O-])o1)C(=O)O (stereo not given in full) |  |  | 2.2 |  | 0.3 |  |  | EC50 [2]: 6.1 µM; EC50 [3]: 1970 µM
N[C@@H](CCP(=O)(O)C(O)c1ccc([N+](=O)[O-])c(C(F)(F)F)c1)C(=O)O (stereo not given in full) | 2.9 | > 100 | 2.4 |  | 0.98 |  |  | 
N[C@@H](CCP(=O)(O)C(O)c1cc(O)c(O)c([N+](=O)[O-])c1)C(=O)O (stereo not given in full) | 26 | > 100 | 1.1 | 7.6 | 5.4 | 4.3 | 32.8 | 
N[C@@H](CCP(=O)(O)C(O)c1cccnc1)C(=O)O (stereo not given in full) |  |  |  |  | 36 | 30 |  | Ratio EC50 (Homo sapiens [11]): 1.2
N[C@@H](CCP(=O)(O)C(O)c1c(F)c(F)c(F)c(F)c1F)C(=O)O (stereo not given in full) | 30 | > 100 | 3.7 | 1.4 | 18.5 | 5.6 | 7.6 | 
N[C@H](C(=O)O)c1ccc(C(=O)O)c(C(=O)O)c1 | 3.2 to 6.2 | 30 to 100 | 0.012 | 0.014 | 0.023 | 3.2 | 0.044 | 
N[C@@H](CCP(=O)(O)[C@@H](O)c1cc(F)c(O)c([N+](=O)[O-])c1)C(=O)O | 10.2 | 53.8 |  | 1.8 |  | 9.77 | 17.1 | 
N[C@@H](CCP(=O)(O)Cc1cccc([N+](=O)[O-])c1)C(=O)O | 3.2 | > 100 | 5.4 | 2.5 |  |  |  | 
N[C@@H](CCP(=O)(O)C(O)c1ccc([N+](=O)[O-])s1)C(=O)O (stereo not given in full) | 4.2 | > 100 | 3.9 |  | 1.9 |  |  | 
N[C@@H](CCP(=O)(O)C(O)c1ccc(C(=O)O)cc1)C(=O)O (stereo not given in full) |  |  | 18 |  | 141 |  |  | EC50 [2]: 31 µM; EC50 [3]: 169 µM
COc1cc(C(N)P(=O)(O)CC[C@H](N)C(=O)O)cc([N+](=O)[O-])c1O (stereo not given in full) | > 100 |  |  | 3 |  | 11.6 |  | Activity [12]: inactive
N[C@@H](CCCP(=O)(O)C(O)c1ccc(OCC(=O)O)cc1)C(=O)O (stereo not given in full) |  |  |  |  |  |  |  | Activity [13]: inactive; Activity [14]: inactive
COc1cc(C(O)P(=O)(O)CCC[C@H](N)C(=O)O)cc([N+](=O)[O-])c1O (stereo not given in full) |  |  |  |  |  |  |  | Activity [13]: inactive; Activity [14]: inactive
N[C@@H](CCP(=O)(O)CCC(=O)O)C(=O)O | 6.7 | 89 | 1.2 | 1.1 | 7.8 | 5.94 | 6.5 | EC50 [2]: 31 µM
N[C@@H](CCP(=O)(O)[C@H](O)c1ccc(O)c([N+](=O)[O-])c1)C(=O)O | 3.6 | 62 |  | 61 |  | 0.5 | 31.4 | 
N[C@@H](CCP(=O)(O)[C@@H](O)c1ccc(O)c([N+](=O)[O-])c1)C(=O)O | 68.4 | 295 |  | 8.5 |  | 4.5 | 39.8 | 
Nc1ncc(C(O)P(=O)(O)CC[C@H](N)C(=O)O)s1 (stereo not given in full) | > 100 |  |  | 1.9 |  | 15 | 28 | Activity [12]: inactive
N[C@@H](CCP(=O)(O)C(O)c1ccc([N+](=O)[O-])cc1)C(=O)O (stereo not given in full) | 4.6 | > 100 | 1.4 | 0.8 | 0.53 | 0.64 | 0.49 | 
N[C@@H](CCP(=O)(O)C(O)c1ccc(Cl)c([N+](=O)[O-])c1)C(=O)O (stereo not given in full) | 18 | > 100 | 1.2 | 1 | 2.5 | 4.7 | 4.9 | 
N[C@@H](CCP(=O)(O)C(O)c1ccc(F)c([N+](=O)[O-])c1)C(=O)O (stereo not given in full) | 4 | > 100 | 2.1 | 1.5 | 1.3 | 0.44 | 0.66 | EC50 [2]: 25 µM
N[C@@H](CCP(=O)(O)C(O)c1ccc(N2CCOCC2)c([N+](=O)[O-])c1)C(=O)O (stereo not given in full) | > 100 | > 100 |  |  | > 100 |  |  | 
N[C@@H](CCP(=O)(O)[C@H](O)c1cccc([N+](=O)[O-])c1)C(=O)O | 2.4 | > 100 |  | 1.2 |  | 1 | 1.25 | 
N[C@@H](CCP(=O)(O)C(O)c1ccc(C(F)(F)F)c([N+](=O)[O-])c1)C(=O)O (stereo not given in full) | 11.9 | > 100 |  | 3.5 |  | 0.44 | 1.54 | EC50 [2]: 5.7 µM
N[C@@H](CCP(=O)(O)[C@H](O)c1cc(F)c(O)c([N+](=O)[O-])c1)C(=O)O | 0.76 | 39 |  | 14 |  | 2.42 | 34.3 | 
